Assay [1] addresses Vascular endothelial growth factor receptor 2 (Homo sapiens, UniProt P35968). Description: Inhibition of vascular endothelial growth factor receptor 2.
Assay [2] addresses T1, Cyclin-dependent kinase 1 (Homo sapiens, UniProt P06493). The experiment in a line: Inhibition of cyclin dependent kinase (CDK1). In short, it runs like this: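 Radiometric FlashPlate assay: biotinylated peptide substrate at 0.025 μM with 33P-γ-ATP plus 10 μM ATP in 50 mM Tris-HCl pH 8, 10 mM MgCl2, 0.1 mM Na3VO4, 1 mM DTT. Incubated 1 h at 30 °C, stopped by PBS/100 mM EDTA wash, then scintillation counted. Inhibition is relative to untreated controls; IC50 from linear regression of percent inhibition. Conditions varied slightly per kinase.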

A short description of assay [3]: Inhibitory concentration of compound against growth of MES SA cells (low p glycoprotein). The settings on record: Homo sapiens.
For assay [4], the target named is Cyclin-dependent kinase 4/cyclin D1 (Homo sapiens, UniProt P11802). The experiment in a line: Inhibition of CDK4/cyclin D1. The class given is protein-complex assay. Put shortly:
(§1)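 Incubated 1 h at 30 °C on a streptavidin-coated plate, stopped by washing with PBS containing 100 mM EDTA, then scintillation counted. Conditions varied slightly by kinase. IC50 was derived by linear regression of % inhibition versus untreated controls.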

Assay [5] can be described thus: Inhibitory concentration of compound against growth of MES SA/Dx 5 cells (high p glycoprotein). Conditions: Homo sapiens, MES-SA/Dx5.
The subject of the next assay is U-937. Description: Inhibitory concentration of compound against growth of U-937 cells. Conditions: Homo sapiens.
Assay [6] deals with Cyclin-dependent kinase 1/cyclin B (Homo sapiens, UniProt P06493). Description: Inhibition of Cyclin-dependent kinase 1-cyclin B. In kind it is protein-complex assay.
The target in assay [7] is Cyclin-dependent kinase 5/CDK5 activator 1 (Homo sapiens, UniProt Q00535).
Assay [8] addresses Cyclin-dependent kinase 2/cyclin A (Homo sapiens, UniProt P24941). Description: Inhibitory concentration of compound against CDK2/cyclin A. The class given is protein-complex assay.
For the next assay, the system named is HCT-116. The experiment in a line: Inhibitory concentration of compound against growth of HCT116 cells. The settings on record: Homo sapiens.
Assay [9] in a line: Inhibition of [Ca(2+)]/Calmodulin dependent kinase.
Another assay concerns HeLa. The experiment in a line: Inhibitory concentration of compound against growth of HeLa cells. The settings on record: Homo sapiens.
In assay [10] the target is RAC-beta serine/threonine-protein kinase (Homo sapiens, UniProt P31751). Description: Inhibition of PKB beta.
Assay [11] is described as follows: Inhibition of Protein kinase C gamma.
Assay [12] has as its target Cyclin-dependent kinase 7/ cyclin H (Homo sapiens, UniProt P50613). Description: Inhibition of CDK7/cyclin H. In kind it is protein-complex assay. Put shortly:
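Run by Upstate Biotech as a contract panel: kinase phosphorylation of an appropriate peptide/protein substrate with 100 μM ATP, under conditions linear with time. IC50 is the average of two separate determinations.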

The target in assay [13] is T1, Cyclin-dependent kinase 1. Description: Inhibition of cyclin dependent kinase CDK1. Put shortly: as §1
Assay [14] has as its target Fibroblast growth factor receptor 2 (Homo sapiens, UniProt P21802). Description: Inhibition of Fibroblast growth factor receptor 2.
The nature of assay [15]: Inhibition of Glycogen synthase kinase-3 beta.
The next assay deals with CDK6/cyclin D3 (Homo sapiens, UniProt Q00534). Description: Inhibition of CDK6/cyclin D3. The class given is protein-complex assay. Put shortly:
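Run in an external kinase panel. Kinase phosphorylation of the appropriate peptide/protein substrate was measured with 100 μM ATP, under conditions linear with time. IC50 is the average of two separate determinations.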

Assay [16] addresses Mitogen-activated protein kinase 1 (Homo sapiens, UniProt P28482). Description: Inhibition of ERK 2.
Another assay concerns the target Casein kinase II (Homo sapiens, UniProt P19784+P67870+P68400). Description: Inhibition of Casein kinase II. In kind it is protein-complex assay.
Another assay has as its system A-375. The experiment in a line: Inhibitory concentration of compound against growth of A-375 cells. The settings on record: Homo sapiens.

As for `Nc1nc(Nc2cccc(Cl)c2)nc(-c2ccnc(NCCCO)c2)n1`, the results for the concentration for half-maximal inhibition (IC50) in [1] and in assay [2] were 1070 nM and 1110 nM, respectively.
Consider `OCCCNc1cc(-c2ncnc(Nc3cccc(Cl)c3)n2)ccn1`, for which the IC50 (in general, the concentration that gives 50% inhibition) amounted to 228 nM in assay [3]; 308 nM in assay [4]; 235 nM in assay [5]; 31 nM in the assay on U-937; 21 nM in [6]; 3 nM in assay [7]. In addition, the IC50 is 7 nM in assay [8]; 23 nM in the assay with HCT-116; over 10000 nM in [9]; 33 nM in the assay on HeLa; over 10000 nM in assay [10]; over 10000 nM in [11]. Besides, the IC50 was 126 nM in assay [12]; 21 nM in assay [13]; over 10000 nM in [14]; 20 nM in assay [15]; 356 nM against CDK6/cyclin D3; over 10000 nM in assay [16]. Also, the concentration for half-maximal inhibition (IC50) was over 10000 nM against Casein kinase II and 28 nM in the assay with A-375.
As to `OCCCNc1cncc(-c2ncnc(Nc3ccc(N4CCOCC4)cc3)n2)c1`, inhibition in assay [1] was half-maximal at 5030 nM (IC50).
`OCCCNc1cncc(-c2ncnc(Nc3cccc(Cl)c3)n2)n1` registered a concentration for half-maximal inhibition (IC50) in assay [1] of over 10000 nM.
With `OCCCNc1cncc(-c2ncnc(Nc3ccc4c(c3)OCCO4)n2)c1`, the IC50 was 4140 nM in [1] and 344 nM in assay [2].
For `OCCCNc1cncc(-c2ncnc(Nc3cccc(Cl)c3)n2)c1` the same measures were 2010 nM and 60 nM.

The values are drawn from ChEMBL document CHEMBL1145155, “Synthesis and identification of [1,3,5]triazine-pyridine biheteroaryl as a novel series of potent cyclin-dependent kinase inhibitors” (J Med Chem, 2005).
